Screening results as filed in PubChem.
ROMK mod – modulates human ROMK potassium channel activity; P48048; Tet-inducible ROMK, thallium flux fluorescence; actives lie on both sides; B-score at 10 µM; hit rate 2% among 130,000; AID 1918;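 active means signal ratio slope over the read window, or its plate-corrected B-score, at least 3 SD from the plate mean, either direction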;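 further: B-score of the F/F0 ratio slope over 7 to 12 s after thallium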
Target sequence (P48048 whole entry, looked up): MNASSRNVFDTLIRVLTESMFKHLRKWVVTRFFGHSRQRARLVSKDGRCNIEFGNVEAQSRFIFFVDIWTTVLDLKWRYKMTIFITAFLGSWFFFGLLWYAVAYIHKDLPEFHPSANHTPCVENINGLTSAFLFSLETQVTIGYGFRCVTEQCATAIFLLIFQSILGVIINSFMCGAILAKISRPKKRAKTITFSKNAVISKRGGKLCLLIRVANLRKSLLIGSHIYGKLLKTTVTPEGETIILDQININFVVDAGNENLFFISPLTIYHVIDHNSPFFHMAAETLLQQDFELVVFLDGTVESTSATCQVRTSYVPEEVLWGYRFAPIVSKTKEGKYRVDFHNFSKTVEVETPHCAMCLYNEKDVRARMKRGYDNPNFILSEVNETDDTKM
WT yeast gro inh – growth inhibition of WT yeast, mitochondrial fusion screen | mitochondrial fusion phenotypic screen, WT strain | inhibition, % at 10 µM | hit rate 2.1% among 190,000; in the data active means inhibition above about 58%; tested in S. cerevisiae
Diaphorase inh – counter-screen for diaphorase-based assays: diaphorase inhibitors and chemical oxidizers. diaphorase resazurin-to-resorufin fluorescence, NADH, 16 min; bacterial (C. kluyveri) enzyme, not human. inhibition, % at 20 µM. hit rate 0.69% among 190,000. AID 1217;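 active means primary screen inhibition at 20 µM above a set limit, cut at about 50% in these data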;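 further: plate controls were DMSO with full reaction for no effect and wells lacking NADH for full effect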
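Benchmarks: positive control wells lacking NADH, neutral wells with DMSO only. System: bacterial diaphorase enzyme (C. kluyveri). Input: 0.14 U/mL diaphorase, enzyme working solution. Detection: resorufin fluorescence, excitation 544 nm, emission 590 nm. Times: 16-min room-temperature incubation before reading.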
Lmaj promast – Leishmania major promastigote growth inhibition; Leishmania major promastigotes, resazurin fluorescence viability; inhibition, % at 10 µM; hit rate 9% among 200,000; in the data active means inhibition above about 50%;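 further: promastigotes grown with compound for 44 hours at 28 °C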
Diaph act CS – counter-screen for diaphorase-based assays: diaphorase activators and chemical reducers | Diaphorase/resazurin coupled assay, resorufin fluorescence, 16 min; stronger effect = higher value; 1 = vehicle wells, 0 = NADH-free wells | activation factor at 20 µM | AID 1229 | hit rate 0.005% among 190,000;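 active means diaphorase activity raised at least twofold by the compound at 20 µM; inactive means activation factor below 2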
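Material: purified diaphorase enzyme from Clostridium kluyveri; Also added: 0.114 mM NADH and 0.1 mM resazurin, final amounts; Doses: single compound dose of 20 µM, 1% DMSO final; Times: 16 min enzyme reaction, ambient temperature; Detection: resorufin fluorescence, excitation 544 nm, emission 590 nm; Measure: increased resorufin signal from activators or reducing compounds.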
KCC2 mod – KCC2 (human) Cl- transport modulation; KCC2 cells, thallium flux FluoZin-2 fluorescence; B-score of Tl+ flux slope (higher = more flux/activation; lower = inhibition) at 10 µM; hit rate 2.2% among 190,000; AID 1456;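 active means thallium flux slope and its plate-corrected score both differing from the plate sample mean at a set confidence after two filtering rounds, in either direction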;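 further: slope of fluorescence scaled to starting intensity during 10 to 20 s after thallium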
* hit, by the source's call. Sampled rows, rich in hits. Any-hit rate of the full collection: about 12%.

Screening CCn1cc(C(=O)NCCCN2CCC(C)CC2)c(=O)c2cc(S(=O)(=O)N3CCCC3)ccc21 returned WT yeast gro inh -3.8, Diaphorase inh 2.4, Lmaj promast -2.2, Diaph act CS 1 and KCC2 mod 0.855.
For NC(=S)NNc1cc(Cl)cc(Cl)c1 the results were ROMK mod -0.325, WT yeast gro inh -1.3, Diaphorase inh 22.0, Lmaj promast 9.3, Diaph act CS 0.8 and KCC2 mod 0.263.
For CCOc1cc(CNc2ncc(-c3ccc(OC)cc3)n2C)ccc1O the results were WT yeast gro inh -2.2, Diaphorase inh 15.8, Lmaj promast 65.1* and Diaph act CS 0.8.
For COc1ccc(C2(O)CCN(C(=O)Cc3cccnc3)CC2)cc1 the results were ROMK mod -1.03, WT yeast gro inh 0.4, Diaphorase inh 13.5, Lmaj promast -5.6, Diaph act CS 0.9 and KCC2 mod 0.0116.
Screening COc1ccc(-c2cn3c(C)c(C(=O)Nc4cccc(C)n4)sc3n2)cc1 returned WT yeast gro inh 9.1, Diaphorase inh 1.4, Lmaj promast 95.6*, Diaph act CS 1 and KCC2 mod -0.723.
Screening CCn1nnnc1SCC(=O)Nc1nc2ccc(OC)cc2s1 returned WT yeast gro inh 9.2, Diaphorase inh 0.6, Lmaj promast 85.7*, Diaph act CS 1 and KCC2 mod 0.392.
CCCCOc1ncnc2c1[nH]c1ccc(OCC)cc12 was read as WT yeast gro inh 46.8, Diaphorase inh 8.3, Lmaj promast 11.8, Diaph act CS 0.9 and KCC2 mod 0.203.
Screening Cc1cc(N2CCCN(C)CC2)nc2cc(Cl)ccc12 returned WT yeast gro inh 18.6, Diaphorase inh 4.7, Lmaj promast 80.2*, Diaph act CS 1 and KCC2 mod 0.267.
Screening CC(=O)Nc1ccc(S(=O)(=O)Nc2ccc(N3CCOCC3)cc2)cc1 returned WT yeast gro inh 1.9, Diaphorase inh 14.5, Lmaj promast -0.6 and Diaph act CS 0.9.
Cc1ccc(Sc2ccc(NC(=O)CCl)cc2)cc1C was read as ROMK mod 1.43, WT yeast gro inh 66.4*, Diaphorase inh 26.9, Lmaj promast 100.0*, Diaph act CS 0.7 and KCC2 mod -0.0932.
COc1nc(Nc2ccc(C(C)C)cc2)nc(OC)n1 was read as ROMK mod 0.0573, WT yeast gro inh 16.9, Diaphorase inh 6.2, Lmaj promast 86.2*, Diaph act CS 0.9 and KCC2 mod 0.0838.
For COc1ccc(CN2CCN(C(=O)c3ccco3)CC2)cc1OCc1ccccc1 the results were ROMK mod 0.194, WT yeast gro inh 13.3, Diaphorase inh 15.6, Lmaj promast 87.3*, Diaph act CS 0.8 and KCC2 mod -0.0659.
For COc1ccc(N2CS(=O)(=O)/C(=C/N(C)C)C2=O)cc1 the results were WT yeast gro inh -6.8, Diaphorase inh -7.7, Lmaj promast 11.3, Diaph act CS 1.1 and KCC2 mod 0.405.
Screening Cc1ccc(SC[C@H](CC(C)C)N2CCN(C)CCC2=O)cc1 returned KCC2 mod 0.411.
For Cc1cc(CN2CCN(CCC#N)CC2)c(O)c(C2(C)CCCCC2)c1 the results were WT yeast gro inh 83.6*, Diaphorase inh 23.5, Lmaj promast 22.3, Diaph act CS 0.8 and KCC2 mod 0.571.
For CCOC(=O)c1cc2ccc3ccccc3c2s1 the results were WT yeast gro inh 59.8*, Diaphorase inh 21.4, Lmaj promast -0.1, Diaph act CS 0.8 and KCC2 mod -0.474.
`C=CCC(=O)OCC(=O)Nc1ccc(Cl)cn1` gave ROMK mod 0.251, WT yeast gro inh -11.7, Diaphorase inh 1.7, Lmaj promast -0.6, Diaph act CS 1 and KCC2 mod 0.122.
